Reference: ChEMBL document CHEMBL1128716, “4,5-Dihydro-3-(methanesulfonamidophenyl)-1-phenyl-1H-2,4-benzodiazepines: a novel class III antiarrhythmic agents” (J Med Chem, 1995)
Blank lines part the entries; values can stand above or below the molecule they belong to. Calls of active or inactive are those of the source.

How the values were obtained:
Oryctolagus cuniculus [1] = species: Oryctolagus cuniculus; experiment: In vitro concentration at which cardiac refractoriness in rabbit is increased by 20 ms; type: functional; conditions: Heart
Procedure, shortened: (§1)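 Isolated hearts stimulated at twice threshold (1 mA minimum), equilibrated 45 min. ERP determined by scanning diastole with a single premature stimulus after 15 min at each of five cumulative concentrations. EC20 is the concentration raising ERP by 20 ms, estimated by linear regression of concentration–response data, in nM; n = 3–5 hearts.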

Canis familiaris [2] = experiment: Maximum increase in ERP(ms) after oral dose of the compound( 0.3 mg/kg) in mongrel dogs at a basic cycle length of 500 ms.; type: functional, Canis lupus familiaris
Procedure, shortened: (§2)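 Conscious instrumented dogs, at least 7 days after surgery, suspended in slings during normal sinus rhythm. After three baseline ERP measurements, 0.3 mg/kg given orally by gastric lavage. ERP taken every 15 min for 3 h with pacing at basic cycle lengths of 500, 400 and 250 ms. Value is the maximum ERP increase over that interval, mean ± SEM.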

[3] = biological target: Sodium channel protein type 5 subunit alpha (Homo sapiens, UniProt Q14524); experiment: Blockade of Na+ current in frog oocytes expressing human cardiac sodium channel (HH1); type: cell-based, Oocyte
Procedure, shortened: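 HH1 transcripts injected into Xenopus laevis oocytes, incubated at room temperature 24–72 h. Two-microelectrode voltage clamp (3 M KCl electrodes), bath NaCl 140, KCl 2, CaCl2 1.8, MgCl2 1, HEPES 5 mM, pH 7.5, 21–23 °C. Holding −100 mV; peak current at the I–V maximum measured before and after test agent; IC50 in μM.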

[4] = Displacement of [3H]D-888 from canine cardiac calcium channel; type: tissue-based, Canis lupus familiaris, Heart
Procedure, shortened: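 Canine cardiac sarcolemma vesicles (50 μg protein) with 5 nM [3H]D888 in 50 mM Tris-HCl pH 7.4, 0.1% BSA, 90 min at 25 °C, triplicate. Nonspecific binding defined with 31.6 μM (S)-verapamil. Bound ligand collected by filtration on polyethylenimine-treated filters; IC50 in μM.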

Canis familiaris [5] = experiment: Maximum increase in ERP(ms) after oral dose of the compound( 0.3 mg/kg) in mongrel dogs at a basic cycle length of 250 ms.; type: functional, Canis lupus familiaris; procedure, shortened: as §2
Canis familiaris [6] = experiment: Maximum increase in ERP(ms) after oral dose of the compound( 0.3 mg/kg) in mongrel dogs at a basic cycle length of 400 ms.; type: functional, Canis lupus familiaris; procedure, shortened: as §2
[7] = (§3) Displacement of [3H]BTX from sodium channel; set-up: species or system Canis lupus familiaris
Procedure, shortened: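 Canine cardiac sarcolemma vesicles (50 μg protein) incubated with 5 nM [3H]BTX-B, 60 min at 37 °C, triplicate. Nonspecific binding with 0.3 mM veratridine. Filtration read-out; IC50 in μM.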

Canis familiaris [8] = experiment: Maximum increase in ERP(ms) after oral dose of the compound( 0.3 mg/kg) in mongrel dogs at a basic cycle […].; type: functional, Canis lupus familiaris; procedure, shortened: as §2
[9] = as §3
Oryctolagus cuniculus [10] = species: Oryctolagus cuniculus; experiment: In vitro concentration at which cardiac refractoriness in rabbit (ERP-effective refractory period) is increased by 20 ms; inactive at 1000; type: functional; conditions: Heart; procedure, shortened: as §1
Canis familiaris [11] = experiment: The orally dosed values in animals (0.3 mg/kg) represent the maximum increase in ERP observed over a 3 hour interval. Pacing was done at basic cycle lengths of 500 ms.; type: functional, Canis lupus familiaris; procedure, shortened: as §2
Canis familiaris [12] = experiment: Prolongation of ERP(effective refractory […]) in mongrel dogs over a 3 hour interval following oral administration (0.3 mg/kg), pacing at a basic cycle length of 250 ms.; type: functional, Canis lupus familiaris; procedure, shortened: as §2
Canis familiaris [13] = experiment: Prolongation of ERP(effective refractory […]) in mongrel dogs over a 3 hour interval following oral administration (0.3 mg/kg), pacing at a basic cycle length of 400 ms.; type: functional, Canis lupus familiaris; procedure, shortened: as §2

Sodium channel protein type 5 subunit alpha, sequence (Q14524 whole entry): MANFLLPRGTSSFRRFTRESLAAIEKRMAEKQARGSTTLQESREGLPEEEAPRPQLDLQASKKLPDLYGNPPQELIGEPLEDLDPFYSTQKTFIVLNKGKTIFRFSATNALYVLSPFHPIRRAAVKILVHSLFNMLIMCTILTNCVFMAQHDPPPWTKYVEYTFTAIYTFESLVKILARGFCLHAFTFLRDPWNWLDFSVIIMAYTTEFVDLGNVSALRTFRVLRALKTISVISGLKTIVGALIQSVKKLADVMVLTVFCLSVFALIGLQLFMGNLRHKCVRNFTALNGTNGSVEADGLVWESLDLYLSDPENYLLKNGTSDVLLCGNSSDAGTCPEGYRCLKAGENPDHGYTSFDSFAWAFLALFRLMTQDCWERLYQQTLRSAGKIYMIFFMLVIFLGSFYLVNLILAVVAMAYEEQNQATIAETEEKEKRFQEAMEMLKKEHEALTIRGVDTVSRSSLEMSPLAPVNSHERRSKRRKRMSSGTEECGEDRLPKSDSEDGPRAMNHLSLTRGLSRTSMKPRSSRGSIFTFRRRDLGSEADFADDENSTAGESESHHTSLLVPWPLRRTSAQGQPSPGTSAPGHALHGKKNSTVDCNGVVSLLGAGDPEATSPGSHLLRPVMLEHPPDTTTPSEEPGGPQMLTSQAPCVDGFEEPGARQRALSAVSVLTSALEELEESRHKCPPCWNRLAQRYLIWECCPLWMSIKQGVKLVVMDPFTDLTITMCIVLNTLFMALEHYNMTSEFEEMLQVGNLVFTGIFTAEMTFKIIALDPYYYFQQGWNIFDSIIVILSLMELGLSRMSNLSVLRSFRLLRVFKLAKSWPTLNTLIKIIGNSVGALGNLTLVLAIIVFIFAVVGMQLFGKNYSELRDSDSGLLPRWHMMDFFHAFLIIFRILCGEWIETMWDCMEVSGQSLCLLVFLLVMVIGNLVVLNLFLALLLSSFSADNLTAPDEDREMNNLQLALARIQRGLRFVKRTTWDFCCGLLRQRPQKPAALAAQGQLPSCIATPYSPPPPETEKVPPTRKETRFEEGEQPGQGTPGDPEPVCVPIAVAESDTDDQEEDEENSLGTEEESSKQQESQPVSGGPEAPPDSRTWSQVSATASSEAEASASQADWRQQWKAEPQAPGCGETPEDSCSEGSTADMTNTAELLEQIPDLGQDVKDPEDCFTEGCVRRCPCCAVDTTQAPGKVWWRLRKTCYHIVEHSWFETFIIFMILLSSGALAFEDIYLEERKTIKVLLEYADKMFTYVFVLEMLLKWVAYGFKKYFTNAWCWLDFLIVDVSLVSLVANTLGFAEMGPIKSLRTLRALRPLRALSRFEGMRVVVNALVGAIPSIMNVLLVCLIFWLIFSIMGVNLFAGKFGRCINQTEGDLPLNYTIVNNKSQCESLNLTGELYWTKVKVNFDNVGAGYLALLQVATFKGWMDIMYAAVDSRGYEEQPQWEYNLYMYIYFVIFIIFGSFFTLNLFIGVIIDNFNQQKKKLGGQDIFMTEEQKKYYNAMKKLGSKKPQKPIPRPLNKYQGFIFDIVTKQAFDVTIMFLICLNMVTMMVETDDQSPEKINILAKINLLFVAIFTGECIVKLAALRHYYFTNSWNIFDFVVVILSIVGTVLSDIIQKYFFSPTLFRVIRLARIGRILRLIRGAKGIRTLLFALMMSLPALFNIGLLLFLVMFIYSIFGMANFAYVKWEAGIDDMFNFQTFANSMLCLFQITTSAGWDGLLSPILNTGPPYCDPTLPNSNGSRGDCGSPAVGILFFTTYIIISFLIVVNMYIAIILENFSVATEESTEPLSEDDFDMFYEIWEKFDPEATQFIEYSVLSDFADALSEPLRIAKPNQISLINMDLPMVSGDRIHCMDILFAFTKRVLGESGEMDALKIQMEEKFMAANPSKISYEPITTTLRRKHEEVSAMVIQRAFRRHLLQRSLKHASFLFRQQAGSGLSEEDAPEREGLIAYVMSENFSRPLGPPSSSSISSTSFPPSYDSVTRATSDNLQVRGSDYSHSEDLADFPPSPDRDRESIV

SMILES: CN1Cc2ccccc2C(c2ccc(NS(C)(=O)=O)cc2)N=C1OCc1ccc(NS(C)(=O)=O)cc1 (centres undefined)
EC20 (Oryctolagus cuniculus [1]): 140 nM

IC50 [4]: 500 nM | IC50 [7]: 3600 nM
SMILES: CN1Cc2ccccc2[C@H](c2ccc(F)cc2F)N=C1CCc1ccc(NS(C)(=O)=O)cc1.Cl
ERP observations (Canis familiaris [2]): 28 | IC50 [3]: > 100 µM | ERP observations (Canis familiaris [5]): 21 | ERP observations (Canis familiaris [6]): 27 | EC20 (Oryctolagus cuniculus [1]): 7 nM

SMILES: CN1Cc2ccccc2C(c2ccc(NS(C)(=O)=O)cc2)N=C1CCc1ccccc1 (centres undefined)
EC20 (Oryctolagus cuniculus [1]): 780 nM

SMILES: CSc1ccc(C2N=C(OCc3ccc(NS(C)(=O)=O)cc3)N(C)Cc3ccccc32)cc1 (centres undefined)
EC20 (Oryctolagus cuniculus [1]): 4 nM

IC50 [4]: 900 nM | IC50 [7]: 6900 nM
SMILES: CN1Cc2ccccc2[C@H](c2ccccc2)N=C1OCc1ccc(NS(C)(=O)=O)cc1.O=C(O)/C=C/C(=O)O
ERP observations (Canis familiaris [2]): 18 | IC50 [3]: > 30 µM | ERP observations (Canis familiaris [5]): 18 | ERP observations (Canis familiaris [6]): 20 | EC20 (Oryctolagus cuniculus [1]): 4 nM

SMILES: CN1Cc2ccccc2C(c2ccc(F)cc2F)N=C1CCc1ccc(NS(C)(=O)=O)cc1 (centres undefined)
EC20 (Oryctolagus cuniculus [1]): 4 nM

SMILES: CN1Cc2ccccc2C(c2ccc(Cl)cc2)N=C1CCc1ccc(NS(C)(=O)=O)cc1 (centres undefined)
EC20 (Oryctolagus cuniculus [1]): 10 nM

IC50 [4]: 1100 nM | IC50 [7]: 3000 nM
SMILES: CSc1ccc([C@@H]2N=C(OCc3ccc(NS(C)(=O)=O)cc3)N(C)Cc3ccccc32)cc1.Cl
ERP observations (Canis familiaris [8]): 20 | ERP observations (Canis familiaris [2]): 28 | IC50 [3]: > 30 µM | ERP observations (Canis familiaris [5]): 11 | EC20 (Oryctolagus cuniculus [1]): 8 nM

SMILES: CN1Cc2ccc(NS(C)(=O)=O)cc2C(c2ccccc2)N=C1CCc1ccccc1 (centres undefined)
EC20 (Oryctolagus cuniculus [1]): 655 nM

SMILES: CN1Cc2ccccc2C(c2ccc(Cl)c(Cl)c2)N=C1OCc1ccc(NS(C)(=O)=O)cc1 (centres undefined)
EC20 (Oryctolagus cuniculus [1]): 2 nM

IC50 [9]: 5.2 µM
SMILES: CN1Cc2ccccc2[C@@H](c2ccccc2)N=C1OCc1ccc(NS(C)(=O)=O)cc1.O=C(O)/C=C/C(=O)O
ERP (Canis familiaris [2]): 40 ms | IC50 [3]: 126 µM | ERP (Canis familiaris [5]): 31 ms | ERP (Canis familiaris [6]): 36 ms | EC20 (Oryctolagus cuniculus [1]): 1.5 nM

SMILES: CN1Cc2ccccc2C(c2ccc(NS(C)(=O)=O)cc2)N=C1CCc1ccc(NS(C)(=O)=O)cc1 (centres undefined)
EC20 (Oryctolagus cuniculus [10]): inactive

SMILES: CN1Cc2ccccc2C(c2ccc(Cl)cc2)N=C1OCc1ccc(NS(C)(=O)=O)cc1 (centres undefined)
EC20 (Oryctolagus cuniculus [1]): 3 nM

SMILES: CN1Cc2ccccc2C(c2ccc(Cl)cc2)N=C1SCc1ccc(NS(C)(=O)=O)cc1 (centres undefined)
EC20 (Oryctolagus cuniculus [1]): 5.5 nM

SMILES: CN1Cc2ccccc2C(c2ccccc2)N=C1CCc1ccccc1NS(C)(=O)=O (centres undefined)
EC20 (Oryctolagus cuniculus [1]): 500 nM

SMILES: CN1Cc2ccccc2C(c2ccccc2)N=C1CCc1ccccc1 (centres undefined)
EC20 (Oryctolagus cuniculus [1]): 60 nM

SMILES: CCS(=O)(=O)Nc1ccc(CCC2=NC(c3ccccc3)c3ccccc3CN2C)cc1 (centres undefined)
EC20 (Oryctolagus cuniculus [1]): 100 nM

SMILES: CN1Cc2ccccc2[C@H](c2ccc(Cl)cc2)N=C1OCc1ccc(NS(C)(=O)=O)cc1
EC20 (Oryctolagus cuniculus [1]): 4 nM

SMILES: CN1Cc2c(NS(C)(=O)=O)cccc2C(c2ccccc2)N=C1CCc1ccccc1 (centres undefined)
EC20 (Oryctolagus cuniculus [10]): inactive

IC50 [4]: 1100 nM | IC50 [7]: 2500 nM
SMILES: CN1Cc2ccccc2[C@@H](c2ccc(F)cc2F)N=C1CCc1ccc(NS(C)(=O)=O)cc1.Cl
ERP observations (Canis familiaris [2]): 33 | IC50 [3]: > 100 µM | ERP observations (Canis familiaris [5]): 22 | ERP observations (Canis familiaris [6]): 33 | EC20 (Oryctolagus cuniculus [1]): 8 nM

SMILES: CN1Cc2ccccc2C(c2ccccc2)N=C1CCc1ccc(NS(=O)(=O)C(F)(F)F)cc1 (centres undefined)
EC20 (Oryctolagus cuniculus [1]): 520 nM

IC50 [4]: 700 nM | IC50 [7]: 1000 nM
SMILES: CSc1ccc([C@H]2N=C(OCc3ccc(NS(C)(=O)=O)cc3)N(C)Cc3ccccc32)cc1.Cl
ERP observations (Canis familiaris [2]): 33 | ERP observations (Canis familiaris [5]): 28 | ERP observations (Canis familiaris [6]): 33 | EC20 (Oryctolagus cuniculus [1]): 7 nM

SMILES: CN1Cc2ccccc2C(c2ccccc2)N=C1CCc1ccc(NS(C)(=O)=O)cc1 (centres undefined)
EC20 (Oryctolagus cuniculus [1]): 20 nM

SMILES: COc1ccc(C2N=C(OCc3ccc(NS(C)(=O)=O)cc3)N(C)Cc3ccccc32)cc1 (centres undefined)
EC20 (Oryctolagus cuniculus [1]): 4 nM

SMILES: CN1Cc2ccccc2[C@@H](c2ccc(Cl)cc2)N=C1OCc1ccc(NS(C)(=O)=O)cc1
EC20 (Oryctolagus cuniculus [1]): 2 nM

SMILES: CN1Cc2ccccc2C(c2ccccc2)N=C1OCc1ccc(NS(C)(=O)=O)cc1 (centres undefined)
EC20 (Oryctolagus cuniculus [1]): 6 nM

SMILES: CN(CCOc1ccc(NS(C)(=O)=O)cc1)CCc1ccc(NS(C)(=O)=O)cc1 [DOFETILIDE]
ERP observations (Canis familiaris [11]): 30 | ERP observations (Canis familiaris [12]): 21 | EC20 (Oryctolagus cuniculus [1]): 2 nM | ERP observations (Canis familiaris [13]): 28
